Experimental data: ChEMBL document CHEMBL3102720, “Structure-activity relationship study of permethyl ningalin B analogues as P-glycoprotein chemosensitizers” (J Med Chem, 2013)
Activity calls are given as the source filed them. The rule behind the calls is not given here.

Legend:
[1] = target: T1, ATP-dependent translocase ABCB1 (Homo sapiens, UniProt P08183); assay: Modulation of p-gp (unknown origin) transfected in human MDA435/LCC6MDR cells assessed as potentiation of paclitaxel-induced cytotoxicity at 1 uM after 5 days by MTS assay relative to untreated control; assay type: cell-based; details: 120 h
How it was run: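 6000 LCC6MDR or LCC6 cells per well co-incubated with paclitaxel with or without 1 μM modulator for 5 days at 37 °C. […] RF = IC50 without modulator divided by IC50 with modulator. N = 2–3 experiments; mean ± SEM.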

Homo sapiens [2] = species: Homo sapiens; assay: Ratio of verapamil EC50 to compound EC50 for modulation of p-gp (unknown origin) transfected in human MDA435/LCC6MDR cells assessed as reversal of paclitaxel resistance; assay type: cell-based
[3] = target: T2, Broad substrate specificity ATP-binding cassette transporter ABCG2 (Homo sapiens, UniProt Q9UNQ0); assay: Modulation of BCRP (unknown origin) transfected in human HEK293/R2 cells assessed as potentiation of topotecan-induced cytotoxicity at 1 uM after 5 days by MTS assay relative to untreated control; assay type: cell-based; details: hek293/r2, 120 h
T2 sequence (Q9UNQ0 whole entry): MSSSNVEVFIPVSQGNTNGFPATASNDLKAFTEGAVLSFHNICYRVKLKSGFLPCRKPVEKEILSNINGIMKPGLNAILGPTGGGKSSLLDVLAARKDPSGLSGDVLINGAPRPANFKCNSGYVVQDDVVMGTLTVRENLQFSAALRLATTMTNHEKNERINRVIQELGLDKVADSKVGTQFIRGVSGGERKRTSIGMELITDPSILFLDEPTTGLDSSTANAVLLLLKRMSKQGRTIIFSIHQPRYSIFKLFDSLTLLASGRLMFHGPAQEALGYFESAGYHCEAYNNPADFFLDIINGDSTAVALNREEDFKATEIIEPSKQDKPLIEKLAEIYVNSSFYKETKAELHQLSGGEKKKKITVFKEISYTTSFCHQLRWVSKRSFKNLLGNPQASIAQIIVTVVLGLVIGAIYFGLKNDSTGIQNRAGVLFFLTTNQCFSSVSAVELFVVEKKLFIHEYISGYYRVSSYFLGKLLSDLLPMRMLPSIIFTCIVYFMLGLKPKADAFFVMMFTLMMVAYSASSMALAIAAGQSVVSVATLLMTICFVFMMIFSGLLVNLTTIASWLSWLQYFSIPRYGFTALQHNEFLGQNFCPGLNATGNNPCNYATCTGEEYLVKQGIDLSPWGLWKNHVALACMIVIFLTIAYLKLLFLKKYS
How it was run: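 4500 HEK293/R2 or HEK293/pcDNA3.1 cells per well co-incubated with topotecan with or without 1 μM modulator for 5 days at 37 °C. Readout was MTS/PMS absorbance at 490 nm after 2 h. RF = IC50 without modulator divided by IC50 with modulator. N = 2–4 experiments.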

[4] = target: Multidrug resistance-associated protein 1 (Homo sapiens, UniProt P33527); assay: Modulation of MRP1 (unknown origin) transfected in human 2008/MRP1 cells assessed as potentiation of doxorubicin-induced cytotoxicity at 1 uM after 5 days by MTS assay relative to untreated control; assay type: cell-based; details: 2008/mrp1, 120 h
[5] = target: T1, ATP-dependent translocase ABCB1; assay: Modulation of p-gp (unknown origin) transfected in human MDA435/LCC6MDR cells assessed as increase in intracellular drug accumulation at 20 to 200 uM after 150 mins by reverse phase-HPLC analysis; assay type: cell-based; details: 2.5 h
How it was run: (§1)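 3 × 10^6 LCC6 or LCC6MDR cells incubated with 20 or 200 μM analogue at 37 °C for 150 min. Cells were then pelleted, washed with cold PBS pH 7.4, lysed in 100% methanol by vortexing for 5 min and spun. The supernatant was analysed by reversed-phase C18 HPLC with UV-vis detection. N = 2 independent experiments.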

[6] = Drug uptake in human MDA435/LCC6 cells at 20 to 200 uM after 150 mins by reverse phase-HPLC analysis; assay type: ADME, cell-based; details: mda-435/lcc6, 2.5 h; how it was run: as §1
[7] = target: T1, ATP-dependent translocase ABCB1; assay: Inhibition of p-gp (unknown origin) transfected in human MDA435/LCC6MDR cells assessed as reversal of doxorubicin drug resistance relative to control; assay type: cell-based
[8] = target: T1, ATP-dependent translocase ABCB1; assay: Modulation of p-gp (unknown origin) transfected in human MDA435/LCC6MDR cells assessed as induction of doxorubicin accumulation at 1 uM after 150 mins by spectrofluorometric analysis relative to control; assay type: cell-based; details: 2.5 h
How it was run: (§2)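 1 × 10^6 LCC6 or LCC6MDR cells incubated with 20 μM doxorubicin plus 1 μM analogue at 37 °C for 150 min; 0.1% DMSO served as negative control. Cells were washed with cold PBS and lysed in 0.75 M HCl/0.2% Triton X-100 in 2-propanol. Supernatant DOX fluorescence was read at ex 460/em 610 nm. N = 3–5 experiments; Student's t test.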

MDA-435/LCC6 = assay: Induction of doxorubicin accumulation in human MDA435/LCC6 cells at 1 uM after 150 mins by spectrofluorometric analysis; assay type: functional, cell-based; how it was run: as §2
P-gp (unknown origin) = assay: Therapeutic index, ratio of IC50 for mouse L929 cells to EC50 for modulation of p-gp (unknown origin) transfected in human MDA435/LCC6MDR cells assessed as reversal of paclitaxel resistance; assay type: cell-based; details: read-out: Ratio IC50/EC50
How it was run: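 Therapeutic index = L929 cytotoxicity IC50 (10 000 cells, 3-day MTS) divided by EC50 for reversing paclitaxel resistance in LCC6MDR (5-day MTS co-incubation with modulator series). N = 2–5 experiments.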

L929 = assay: Cytotoxicity against mouse L929 cells assessed as growth inhibition after 3 days by MTS assay; assay type: cell-based; details: L929, 72 h
How it was run: (§3)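 10 000 cells per well exposed to a concentration series of analogue for 3 days at 37 °C. Growth read by MTS proliferation assay and IC50 determined. Cells were cultured in DMEM with 10% heat-inactivated FBS and penicillin/streptomycin at 37 °C under 5% CO2.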

[9] = Cytotoxicity against human MDA435/LCC6MDR cells assessed as growth inhibition after 3 days by MTS assay; assay type: functional, cell-based; details: 72 h; how it was run: as §3
[10] = Cytotoxicity against human MDA435/LCC6 cells assessed as growth inhibition after 3 days by MTS assay; assay type: functional, cell-based; details: MDA-435/LCC6, 72 h; how it was run: as §3
Homo sapiens [11] = species: Homo sapiens; assay: Ratio of compound activity to verapamil activity for modulation of p-gp (unknown origin) transfected in human MDA435/LCC6MDR cells assessed as potentiation of paclitaxel-induced cytotoxicity; assay type: cell-based

T1 sequence (P08183 whole entry): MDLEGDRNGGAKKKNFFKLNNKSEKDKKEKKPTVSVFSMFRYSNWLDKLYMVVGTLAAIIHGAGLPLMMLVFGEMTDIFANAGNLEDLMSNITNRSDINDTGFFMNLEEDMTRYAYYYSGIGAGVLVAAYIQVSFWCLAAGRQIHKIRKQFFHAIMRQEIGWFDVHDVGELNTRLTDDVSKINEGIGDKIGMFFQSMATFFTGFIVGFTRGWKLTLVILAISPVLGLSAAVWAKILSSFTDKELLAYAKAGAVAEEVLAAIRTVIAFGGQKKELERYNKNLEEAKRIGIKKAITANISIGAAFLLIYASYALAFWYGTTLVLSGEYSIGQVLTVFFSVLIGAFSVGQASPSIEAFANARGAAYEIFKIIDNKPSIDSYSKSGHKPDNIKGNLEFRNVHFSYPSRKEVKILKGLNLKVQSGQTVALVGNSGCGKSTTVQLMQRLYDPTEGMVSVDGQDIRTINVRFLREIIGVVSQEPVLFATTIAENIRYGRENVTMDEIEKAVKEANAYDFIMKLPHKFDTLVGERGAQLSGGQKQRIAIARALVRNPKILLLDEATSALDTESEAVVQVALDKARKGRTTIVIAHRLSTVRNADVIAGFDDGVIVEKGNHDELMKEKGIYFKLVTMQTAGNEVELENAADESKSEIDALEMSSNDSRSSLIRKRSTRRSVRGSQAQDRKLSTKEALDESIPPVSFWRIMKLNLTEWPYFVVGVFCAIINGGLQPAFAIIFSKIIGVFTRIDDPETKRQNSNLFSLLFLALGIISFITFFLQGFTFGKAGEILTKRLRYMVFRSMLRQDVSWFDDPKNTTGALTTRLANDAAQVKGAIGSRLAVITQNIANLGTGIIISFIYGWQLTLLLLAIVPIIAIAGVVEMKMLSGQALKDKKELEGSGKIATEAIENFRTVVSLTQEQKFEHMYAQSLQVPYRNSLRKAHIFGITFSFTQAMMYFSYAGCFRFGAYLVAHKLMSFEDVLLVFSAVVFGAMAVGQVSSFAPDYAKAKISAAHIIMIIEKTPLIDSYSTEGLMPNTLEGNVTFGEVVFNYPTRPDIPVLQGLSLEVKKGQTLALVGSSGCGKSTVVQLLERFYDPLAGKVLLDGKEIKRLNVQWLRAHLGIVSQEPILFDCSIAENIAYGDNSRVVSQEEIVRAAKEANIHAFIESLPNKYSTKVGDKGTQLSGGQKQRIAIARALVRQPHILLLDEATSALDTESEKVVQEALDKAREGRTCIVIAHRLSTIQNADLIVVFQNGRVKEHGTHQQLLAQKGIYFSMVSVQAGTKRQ
Chain of Multidrug resistance-associated protein 1 (P33527 whole entry): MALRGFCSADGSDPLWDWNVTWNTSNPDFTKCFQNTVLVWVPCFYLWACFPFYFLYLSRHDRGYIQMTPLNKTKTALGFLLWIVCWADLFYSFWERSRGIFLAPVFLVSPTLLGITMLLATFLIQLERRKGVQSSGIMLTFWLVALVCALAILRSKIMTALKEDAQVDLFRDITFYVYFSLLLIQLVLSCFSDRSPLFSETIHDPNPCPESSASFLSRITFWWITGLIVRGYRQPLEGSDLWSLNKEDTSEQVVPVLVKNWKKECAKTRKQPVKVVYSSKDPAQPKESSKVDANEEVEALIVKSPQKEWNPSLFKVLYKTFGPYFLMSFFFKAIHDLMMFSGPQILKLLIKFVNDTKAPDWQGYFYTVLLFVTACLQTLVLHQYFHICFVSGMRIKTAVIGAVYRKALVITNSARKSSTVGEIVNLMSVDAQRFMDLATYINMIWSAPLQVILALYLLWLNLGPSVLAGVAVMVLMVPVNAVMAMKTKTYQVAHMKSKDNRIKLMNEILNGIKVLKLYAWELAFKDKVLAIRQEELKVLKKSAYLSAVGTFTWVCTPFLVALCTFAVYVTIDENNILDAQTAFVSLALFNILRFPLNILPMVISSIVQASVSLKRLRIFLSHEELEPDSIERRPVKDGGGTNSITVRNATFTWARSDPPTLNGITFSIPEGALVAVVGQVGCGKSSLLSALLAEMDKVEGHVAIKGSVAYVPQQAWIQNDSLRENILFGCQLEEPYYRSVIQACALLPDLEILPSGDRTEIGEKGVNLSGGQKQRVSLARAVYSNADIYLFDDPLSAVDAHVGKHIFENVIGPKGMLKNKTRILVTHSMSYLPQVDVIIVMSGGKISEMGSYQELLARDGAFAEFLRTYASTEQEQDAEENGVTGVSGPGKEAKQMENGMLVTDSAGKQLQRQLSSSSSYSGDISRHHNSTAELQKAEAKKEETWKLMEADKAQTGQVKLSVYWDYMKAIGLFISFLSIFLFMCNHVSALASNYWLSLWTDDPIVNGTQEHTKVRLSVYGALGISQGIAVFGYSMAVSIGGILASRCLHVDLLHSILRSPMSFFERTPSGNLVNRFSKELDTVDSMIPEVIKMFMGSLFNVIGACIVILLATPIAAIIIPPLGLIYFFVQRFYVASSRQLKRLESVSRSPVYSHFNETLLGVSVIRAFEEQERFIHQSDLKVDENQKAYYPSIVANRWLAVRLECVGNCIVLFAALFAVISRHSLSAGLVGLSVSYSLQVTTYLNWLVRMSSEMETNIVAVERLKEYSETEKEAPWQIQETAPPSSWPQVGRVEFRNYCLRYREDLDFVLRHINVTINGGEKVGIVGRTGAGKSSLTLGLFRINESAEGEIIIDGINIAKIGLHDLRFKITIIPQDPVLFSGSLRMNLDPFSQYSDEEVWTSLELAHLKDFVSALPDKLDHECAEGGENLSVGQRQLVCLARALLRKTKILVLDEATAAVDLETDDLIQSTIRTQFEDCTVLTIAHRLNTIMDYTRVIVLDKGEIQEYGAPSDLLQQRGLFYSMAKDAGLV

Structure (SMILES)	fold change (FC) [1]	also measured
CCOC(=O)CN1C(=O)C(c2ccc(OC)c(OC)c2)=C(c2ccc(OC)c(OC)c2)C1=O	7	
COc1ccc(C2=C(c3ccc(OC)c(OC)c3)C(=O)N(CCn3cnc4c(N)ncnc43)C2=O)cc1OC	1.7	
COc1ccc(C2=C(c3ccc(OC)c(OC)c3)C(=O)N(CC(=O)O)C2=O)cc1OC	0.9	
COc1ccc(C(=O)CN2C(=O)C(c3cc(OC)c(OC)c(OC)c3)=C(c3cc(OC)c(OC)c(OC)c3)C2=O)cc1	4.9	
COc1ccc(C2=C(c3ccc(OC)c(OC)c3)C(=O)N(CC(=O)c3ccc(OCc4ccccc4)c(OC)c3)C2=O)cc1OC	42.7	Ratio EC50 (Homo sapiens [2]): 4.8; fold change (FC) [3]: 6.9; fold change (FC) [4]: 1.1; Activity [5]: Active; Drug uptake [6]: Active; fold change (FC) [7]: 5.6; fold change (FC) [8]: 2.2; Activity (MDA-435/LCC6): inactive; selectivity ratio (P-gp (unknown origin)): > 1070; IC50 (L929): > 100 µM; IC50 [9]: > 100 µM; IC50 [10]: > 100 µM
COc1ccc(CCN2C(=O)C(c3ccc(OC)c(OC)c3)=C(c3cc(OC)c(OC)c(OC)c3)C2=O)cc1	12.7	
COc1cc(C(=O)CN2C(=O)C(c3cc(OC)c(OC)c(OC)c3)=C(c3cc(OC)c(OC)c(OC)c3)C2=O)cc(OC)c1OC	1.8	
COc1ccc(CN2C(=O)C(c3ccc(OC)c(OC)c3)=C(c3cc(OC)c(OC)c(OC)c3)C2=O)cc1OC	13.2	
COc1ccc(C2=C(c3cc(OC)c(OC)c(OC)c3)C(=O)N(CC(=O)c3cc(OC)c(OC)c(OC)c3)C2=O)cc1OC	3.8	
C=CCOc1cc(CN2C(=O)C(c3ccc(OC)c(OC)c3)=C(c3cc(OC)c(OC)c(OC)c3)C2=O)cc(OCC=C)c1OCC=C	6.8	
COc1ccc(C2=C(c3ccc(OC)c(OC)c3)C(=O)N(CC(=O)c3cc(OC)c(OC)c(OC)c3)C2=O)cc1OC	9.3	
COc1ccc(C2=C(c3ccc(OC)c(OC)c3)C(=O)N(CCn3cnc4c(=O)n(C)c(=O)n(C)c43)C2=O)cc1OC	1.2	
C=CCOc1cc(CN2C(=O)C(c3ccc(OC)c(OC)c3)=C(c3ccc(OC)c(OC)c3)C2=O)cc(OCC=C)c1OCC=C	3.8	
COc1ccc(CN2C(=O)C(c3ccc(OC)c(OC)c3)=C(c3cc(OC)c(OC)c(OC)c3)C2=O)cc1	18	Ratio (Homo sapiens [11]): 4
COc1ccc(CCN2C(=O)C(c3ccc(OC)c(OC)c3)=C(c3cc(OC)c(OC)c(OC)c3)C2=O)cc1OC	4.6	
COc1ccc(C2=C(c3ccc(OC)c(OC)c3)C(=O)N(CC(=O)OC(C)(C)C)C2=O)cc1OC	3.3	
COc1ccc(C(=O)CN2C(=O)C(c3ccc(OC)c(OC)c3)=C(c3cc(OC)c(OC)c(OC)c3)C2=O)cc1OC	5.1	
CCOc1cc(CN2C(=O)C(c3ccc(OC)c(OC)c3)=C(c3ccc(OC)c(OC)c3)C2=O)cc(OCC)c1OCC	1.9	
COc1ccc(C(=O)CN2C(=O)C(c3ccc(OC)c(OC)c3)=C(c3cc(OC)c(OC)c(OC)c3)C2=O)cc1	7.2	
COc1ccc(C2=C(c3ccc(OC)c(OC)c3)C(=O)N(CC(=O)c3ccc(OCc4ccccc4)cc3)C2=O)cc1OC	10.4	
COc1ccc(C2=C(c3ccc(OC)c(OC)c3)C(=O)N(Cc3cc(OC(C)C)c(OC(C)C)c(OC(C)C)c3)C2=O)cc1OC	8.5	
COc1ccc(C2=C(c3cc(OC)c(OC)c(OC)c3)C(=O)N(c3cc(OC)c(OC)c(OC)c3)C2=O)cc1OC	1.5	
COc1ccc(C2=C(c3cc(OC)c(OC)c(OC)c3)C(=O)N(CC(=O)c3ccc(OCc4ccccc4)cc3)C2=O)cc1OC	16.8	
COc1ccc(C2=C(c3cc(OC)c(OC)c(OC)c3)C(=O)N(Cc3cc(OC)c(OC)c(OC)c3)C2=O)cc1OC	7.4	
COc1ccc(C2=C(c3cc(OC)c(OC)c(OC)c3)C(=O)N(CC(=O)c3ccc(OCc4ccccc4)c(OC)c3)C2=O)cc1OC	42.7	Ratio EC50 (Homo sapiens [2]): 4.1; fold change (FC) [3]: 8.2; fold change (FC) [4]: 1.2; fold change (FC) [7]: 5.6; fold change (FC) [8]: 2.3; Activity (MDA-435/LCC6): inactive; selectivity ratio (P-gp (unknown origin)): > 909; IC50 (L929): > 100 µM; IC50 [9]: > 100 µM; IC50 [10]: > 100 µM
COc1ccc(CCN(C)CCCC(C#N)(c2ccc(OC)c(OC)c2)C(C)C)cc1OC (stereo not given)		Activity (MDA-435/LCC6): inactive
COc1ccc(C(=O)CN2C(=O)C(c3cc(OC)c(OC)c(OC)c3)=C(c3cc(OC)c(OC)c(OC)c3)C2=O)cc1OC	3.3	
